Measured values from the EternaBench riboswitch data.

Tested on: MS2 coat protein
Test: apparent Kd, MS2 coat protein; higher = weaker binding; RNA-MaP array; FMN 200 µM where present
In short: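 The titrant was SNAP-549-labelled MS2 coat protein, run from 0.7 or 1.5 nM in doubling steps to 3 µM. It was applied to designs transcribed by stalled E. coli RNA polymerase on Illumina sequencing-chip clusters, without ligand first and then with constant ligand, in 100 mM Tris-HCl pH 7.5, 80 mM KCl, 4 mM MgCl2, BSA, DTT, yeast tRNA and Tween-20. The apparent Kd is the median of filtered per-cluster binding-curve fits, with green signal normalised to red-channel RNA signal and control-cluster median Fmax.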

[1] = designed as: OFF switch for flavin mononucleotide, no ligand
[2] = ligand present: flavin mononucleotide, designed as: OFF switch for flavin mononucleotide
[3] = ligand present: flavin mononucleotide, designed as: ON switch for flavin mononucleotide
[4] = designed as: ON switch for flavin mononucleotide, no ligand

Sequence | apparent Kd [1] | apparent Kd [2] | apparent Kd [3] | apparent Kd [4]
CGGUGCUGAGGAUAUACAUGAGGAUCACCCAUGUGUGCCAGCUAGAAGACUGGCACUUGUAGAAGGCAGUACUG | 11.4 nM | 20.5 nM | – | –
UGGCUGAGUCGAGGAUAUGAUCUUCAUAUAAUAACAUGAGGAUCACCCAUGUAUAAUUACAUGGAUCAGAAGGCGACUCAGCCA | – | – | 38.1 nM | –
GAAAACAGAGGAUAUACAAAAUUAUGACGAAAGUCAUAAAAACAUGAGGAUCACCCAUGUAGAAGGCUGAAGAA | 29 nM | 26.9 nM | – | –
AUGGAUAUCACAGGAUAUGCCCGGGAUACCCGGGCAGAAGGGUGAUCCAUCCUAUGUAAAUACAUGAGGAUCACCCAUGUGUCC | – | – | 71.2 nM | 75 nM
UUGAACAUAGGAUAUAGUUGUUUGUACAUGAGGAUCACCCAUGUUAUGUAUGUUUUGUUUCUAGAAGGAUGUUGAU | 37.7 nM | 32.3 nM | – | –
AGAUCCUGAGUCAGGAUAUAGAGGCGGUAGCCUGGCUAGAAGGGACAUGAGGAUCACCCAUGUGGGUUCUUGCC | 12.5 nM | 17.4 nM | – | –
CGCUGUCUCGCAGGAUAUGCAUUGGAUUACAAUGCAGAAGGGCGAUUACAUGAGGAUCACCCAUGUGUUGACAGUGAAGAAGAG | – | – | 21.6 nM | 114 nM
CGAUGACACAGUCAUCCAAUACGAACAUGAGGAUCACCCAUGUAGGAUAUGCUACUCAAAGAGUAGCAGAAGGACAUGUGCCUU | 38.4 nM | 159 nM | – | –
AACAAACGCCUAGGAUAUCAUACUCGAGCGGUCUGAGAAGGAGGCAAGCUUGGGUCCUCAGCACAUGAGGAUCACCCAUGUAAG | 303 nM | 57.2 nM | – | –
CAGCCCUGAGGAUAUCCACCCUCGUACAUGAGGAUCACCCAUGUCUCCCUCUGGGCUUUCGGAGAAGGCAGGUAUC | 69 nM | 58.5 nM | – | –
CGCUGUCACGCAGGAUAUGCAUUGGAUUCCAAUGCAGAAGGGCGAUUACAUGAGGAUCACCCAUGUGCUGACAGUGAAGAAGAG | – | – | 65.9 nM | 1300 nM
GAGGCCCAAACAUGAGGAUCACCCAUGUGUUUAGUCCUCACAUAGGAUAUCCACACGAGAAGUGUGGAGAAGGAUGAGGGCGUC | 49 nM | 101 nM | – | –
UGUGUGAGACAGGAUAUGCCAGAUGUAUUACUGGUAGAAGGGUCUACAUGAGGAUCACCCAUGUGGCCGGCCGG | 27.1 nM | 61.8 nM | – | –
GGAGCCGACACUGAGGAUAUUCAUAUUAAAACAUGAGGAUCACCCAUGUAGGCCAGAAGGCCUUGGGAGAAGGCAGGCCGGCUCG | – | – | 26.5 nM | 377 nM
GCCAUCACAUGAGGAUAUGCUCCCGUUUCGGGAGCAGAAGGCAUGUCAUCAGACAUGAGGAUCACCCAUGUAGUUAAGAUGGCA | – | – | 15.1 nM | 361 nM
AAUAACAGAGGAUAUACUGUUUUAUGUGUUUAUUGUUUUGAACAUGAGGAUCACCCAUGUAGAAGGCUGAAUGA | 26.1 nM | 26.2 nM | – | –
GCGAGUAAAGCAGGAUAUCUAUUGUCUCGGAAACAUGAGGAUCACCCAUGUAGAGAAGGGCUAAGUCAUACAAUUCGAACUCGC | 11.2 nM | 10.8 nM | – | –
GCAUGGGCCGUCAGGAUAUAGGCGCCGUGAAGGUAUUAGAAGGGACAUGAGGAUCACCCAUGUAUGAGAAAAGA | 36.7 nM | 42.7 nM | – | –
GCCCAGCCCAGGCCCACGGCAUCACAGGAUAUGCCGAUAACAUGAGGAUCACCCAUGUCAACUCCGCAGAAGGGUGAUAUCGUG | – | – | 22.1 nM | 121 nM
GGUUAUUGCAAGGAUAUGCUUUUUUUUGAUAUUGCAGAAGGUGCAACAUGAGGAUCACCCAUGUUGGAUGGGUU | 119 nM | 162 nM | – | –
AUUAGGUCAGGAUAUACAUGAGGAUCACCCAUGUAGGUGGAACCUUUAUCGGGUGACCGUAGAAGGGACAUCAA | 41.1 nM | 76.3 nM | – | –
GCUAGUAUUGCAGGAUAUUGUGUUUAAGGAUGGCAAGAAGGGCAUUACAUGAGGAUCACCCAUGUUUUCCGUAGUCAUACUAGC | 7.34 nM | 7.28 nM | – | –
UGAGCCUCGUGAGGAUAUACAUGAGGAUCACCCAUGUAAUAAAGUGAACGGAGGAAGCUCCGAAUGUAGAAGGCACGAGGCUCA | 60.1 nM | 372 nM | – | –
